Measurements from ChEMBL document CHEMBL5712901, “DOT1L inhibition blocks multiple myeloma cell proliferation by suppressing IRF4-MYC signaling” (2019).
Activity calls are given as the source filed them. The calls are words filed in the database; no cut-off is given here.

What was measured:
KMS-12-PE = assay: Antiproliferative activity against human KMS-12-PE cells treated upto 14 days with replacement of fresh medium containing drug every 3 to 4 days by cell counting kit-8 method; type: functional, cell-based; conditions: time <= 14.0 day
In short: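 Screen of histone methylation modifier inhibitors in 6-well plates at 3 × 10^4 to 1 × 10^5 cells/well. Drug at 1 μM or DMSO for up to 14 days, with medium and drug refreshed every 3-4 days. CCK-8 read on days 3-4 and 11-14. Values normalized to DMSO; mean of 5 replications ± SEM; unpaired two-sided t-test.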

KMS-12-BM = assay: Upregulation of DOT1L in human KMS-12-BM cells by qRT-PCR analysis; type: functional, cell-based
In short: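 Basal DOT1L transcript in untreated myeloma cell lines measured by qRT-PCR, normalized to ACTB; mean of 3 replicates with SEM.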

RPMI-8226 [1] = assay: Upregulation of AGPAT9 gene in human RPMI-8226 cells at 1 uM for 6 days by; type: functional, cell-based; conditions: time 6.0 day
RPMI-8226 [2] = assay: Upregulation of ALPK1 gene in human RPMI-8226 cells at 1 uM for 6 days by; type: functional, cell-based; conditions: time 6.0 day
RPMI-8226 [3] = assay: Upregulation of APOL4 gene in human RPMI-8226 cells at 1 uM for 6 days by; type: functional, cell-based; conditions: time 6.0 day
RPMI-8226 [4] = assay: Upregulation of CAPN2 gene in human RPMI-8226 cells at 1 uM for 6 days by; type: functional, cell-based; conditions: time 6.0 day
RPMI-8226 [5] = assay: Upregulation of CARD6 gene in human RPMI-8226 cells at 1 uM for 6 days by; type: functional, cell-based; conditions: time 6.0 day
RPMI-8226 [6] = assay: Upregulation of CCL2 gene in human RPMI-8226 cells at 1 uM for 6 days by; type: functional, cell-based; conditions: time 6.0 day
RPMI-8226 [7] = assay: Upregulation of HLA-DPB1 gene in human RPMI-8226 cells at 1 uM for 6 days by; type: functional, cell-based; conditions: time 6.0 day
RPMI-8226 [8] = assay: Upregulation of HLA-DRA gene in human RPMI-8226 cells at 1 uM for 6 days by; type: functional, cell-based; conditions: time 6.0 day
RPMI-8226 [9] = assay: Upregulation of HLA-DRB1 gene in human RPMI-8226 cells at 1 uM for 6 days by; type: functional, cell-based; conditions: time 6.0 day
RPMI-8226 [10] = assay: Upregulation of HLA-DRB5 gene in human RPMI-8226 cells at 1 uM for 6 days by; type: functional, cell-based; conditions: time 6.0 day
RPMI-8226 [11] = assay: Upregulation of IL1RAP gene in human RPMI-8226 cells at 1 uM for 6 days by; type: functional, cell-based; conditions: time 6.0 day
RPMI-8226 [12] = assay: Upregulation of MILR1 gene in human RPMI-8226 cells at 1 uM for 6 days by; type: functional, cell-based; conditions: time 6.0 day
RPMI-8226 [13] = assay: Upregulation of RIMBP3 gene in human RPMI-8226 cells at 1 uM for 6 days by; type: functional, cell-based; conditions: time 6.0 day
RPMI-8226 [14] = assay: Upregulation of SAP30L gene in human RPMI-8226 cells at 1 uM for 6 days by; type: functional, cell-based; conditions: time 6.0 day
RPMI-8226 [15] = assay: Upregulation of SERPINB1 gene in human RPMI-8226 cells at 1 uM for 6 days by; type: functional, cell-based; conditions: time 6.0 day
RPMI-8226 [16] = assay: Upregulation of SOAT2 gene in human RPMI-8226 cells at 1 uM for 6 days by; type: functional, cell-based; conditions: time 6.0 day
RPMI-8226 [17] = assay: Upregulation of SORL1 gene in human RPMI-8226 cells at 1 uM for 6 days by; type: functional, cell-based; conditions: time 6.0 day
MM1.S [18] = assay: Upregulation of ACOT11 gene in human MM1.S cells at 1 uM for 6 days by; type: functional, cell-based; conditions: time 6.0 day
MM1.S [19] = assay: Upregulation of ALPK1 gene in human MM1.S cells at 1 uM for 6 days by; type: functional, cell-based; conditions: time 6.0 day
MM1.S [20] = assay: Upregulation of AMY1C gene in human MM1.S cells at 1 uM for 6 days by; type: functional, cell-based; conditions: time 6.0 day
MM1.S [21] = assay: Upregulation of BCL6 gene in human MM1.S cells at 1 uM for 6 days by; type: functional, cell-based; conditions: time 6.0 day
MM1.S [22] = assay: Upregulation of CAPN2 gene in human MM1.S cells at 1 uM for 6 days by; type: functional, cell-based; conditions: time 6.0 day
MM1.S [23] = assay: Upregulation of CPED1 gene in human MM1.S cells at 1 uM for 6 days by; type: functional, cell-based; conditions: time 6.0 day
In short: (§1)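 Human myeloma lines RPMI-8226 and MM.1S exposed to 1 μM DOT1L inhibitor, or DMSO, for 6 days. Whole-genome expression profiled on gene expression microarray.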

MM1.S [24] = assay: Upregulation of GPD2 gene in human MM1.S cells at 1 uM for 6 days by; type: functional, cell-based; conditions: time 6.0 day; in short: as §1
MM1.S [25] = assay: Upregulation of GRHL3 gene in human MM1.S cells at 1 uM for 6 days by; type: functional, cell-based; conditions: time 6.0 day; in short: as §1
MM1.S [26] = assay: Upregulation of IFITM3 gene in human MM1.S cells at 1 uM for 6 days by; type: functional, cell-based; conditions: time 6.0 day
MM1.S [27] = assay: Upregulation of MS4A4A gene in human MM1.S cells at 1 uM for 6 days by; type: functional, cell-based; conditions: time 6.0 day
MM1.S [28] = assay: Upregulation of NTNG1 gene in human MM1.S cells at 1 uM for 6 days by; type: functional, cell-based; conditions: time 6.0 day
MM1.S [29] = assay: Upregulation of POPDC2 gene in human MM1.S cells at 1 uM for 6 days by; type: functional, cell-based; conditions: time 6.0 day
MM1.S [30] = assay: Upregulation of PTGER4 gene in human MM1.S cells at 1 uM for 6 days by; type: functional, cell-based; conditions: time 6.0 day
MM1.S [31] = assay: Upregulation of RAB37 gene in human MM1.S cells at 1 uM for 6 days by; type: functional, cell-based; conditions: time 6.0 day
MM1.S [32] = assay: Upregulation of RGS1 gene in human MM1.S cells at 1 uM for 6 days by; type: functional, cell-based; conditions: time 6.0 day
MM1.S [33] = assay: Upregulation of SLC9A9 gene in human MM1.S cells at 1 uM for 6 days by; type: functional, cell-based; conditions: time 6.0 day
MM1.S [34] = assay: Upregulation of SOAT2 gene in human MM1.S cells at 1 uM for 6 days by; type: functional, cell-based; conditions: time 6.0 day
MM1.S [35] = assay: Upregulation of TLE1 gene in human MM1.S cells at 1 uM for 6 days by; type: functional, cell-based; conditions: time 6.0 day
MM1.S [36] = assay: Upregulation of TP53I3 gene in human MM1.S cells at 1 uM for 6 days by; type: functional, cell-based; conditions: time 6.0 day
MM1.S [37] = assay: Effect on human MM1.S cells assessed as change in IRF4 mRNA level at 1 uM for 6 days by qRT-PCR analysis; conditions: time 6.0 day
RPMI-8226 [38] = assay: Antiproliferative activity against human RPMI-8226 cells treated 3 days at 1 uM; type: functional, cell-based; conditions: time 3.0 day
In short: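 Cell lines in 6-well plates, 2 × 10^4 to 8 × 10^5 cells/well, exposed to DOT1L inhibitor at 0.25-1 μM or DMSO, with medium and drug refreshed every 3 days. Viability read with Cell Counting Kit-8 on a microplate reader. Values normalized to untreated cells; mean of 3 replications ± SEM.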

RPMI-8226 [39] = assay: Induction of apoptosis in human RPMI-8226 cells assessed as early apoptotic cells at 1 uM for 3 days by annexin-V based propidium iodide staining based flow cytometric analysis (reference value: 3.02%); type: functional; conditions: time 3 day
RPMI-8226 [40] = assay: Effect on human RPMI-8226 cells assessed as change in KLF2 mRNA level at 1 uM for 3 days by ChIP-qPCR analysis; type: functional, cell-based; conditions: time 3.0 day
In short: (§2)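 ChIP-qPCR for H3K79me2 at IRF4-MYC signaling genes after 1 μM inhibitor or DMSO for 3 days. Signal normalized to input DNA. An intergenic region 28 kb upstream of KLF2 served as negative control. Mean of 3 replications ± SEM.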

MM1.S [41] = assay: Effect on human MM1.S cells assessed as change in KLF2 mRNA level at 1 uM for 3 days by ChIP-qPCR analysis; type: functional, cell-based; conditions: time 3.0 day; in short: as §2

Compound: CC(C)N(CCCNC(=O)Nc1ccc(C(C)(C)C)cc1)C[C@H]1O[C@@H](n2cc(Br)c3c(N)ncnc32)[C@H](O)[C@@H]1O
- Activity (KMS-12-PE): inactive
- Activity (KMS-12-BM): Active
- Activity (RPMI-8226 [1]): Active
- Activity (RPMI-8226 [2]): Active
- Activity (RPMI-8226 [3]): Active
- Activity (RPMI-8226 [4]): Active
- Activity (RPMI-8226 [5]): Active
- Activity (RPMI-8226 [6]): Active
- Activity (RPMI-8226 [7]): Active
- Activity (RPMI-8226 [8]): Active
- Activity (RPMI-8226 [9]): Active
- Activity (RPMI-8226 [10]): Active
- Activity (RPMI-8226 [11]): Active
- Activity (RPMI-8226 [12]): Active
- Activity (RPMI-8226 [13]): Active
- Activity (RPMI-8226 [14]): Active
- Activity (RPMI-8226 [15]): Active
- Activity (RPMI-8226 [16]): Active
- Activity (RPMI-8226 [17]): Active
- Activity (MM1.S [18]): Active
- Activity (MM1.S [19]): Active
- Activity (MM1.S [20]): Active
- Activity (MM1.S [21]): Active
- Activity (MM1.S [22]): Active
- Activity (MM1.S [23]): Active
- Activity (MM1.S [24]): Active
- Activity (MM1.S [25]): Active
- Activity (MM1.S [26]): Active
- Activity (MM1.S [27]): Active
- Activity (MM1.S [28]): Active
- Activity (MM1.S [29]): Active
- Activity (MM1.S [30]): Active
- Activity (MM1.S [31]): Active
- Activity (MM1.S [32]): Active
- Activity (MM1.S [33]): Active
- Activity (MM1.S [34]): Active
- Activity (MM1.S [35]): Active
- Activity (MM1.S [36]): Active
- Activity (MM1.S [37]): Active

Compound: CC(C)N(C[C@H]1O[C@@H](n2cnc3c(N)ncnc32)[C@H](O)[C@@H]1O)[C@H]1C[C@@H](CCc2nc3cc(C(C)(C)C)ccc3[nH]2)C1 [PINOMETOSTAT]
- Activity (RPMI-8226 [38]): Active
- Activity (RPMI-8226 [39]): 7.39%
- Activity (RPMI-8226 [40]): Active
- Activity (MM1.S [41]): Active
